ChEMBL document CHEMBL1153726, “Synthesis and anticancer activity of sclerophytin-inspired hydroisobenzofurans” (Bioorg Med Chem Lett, 2009)

What was measured:
[1] = Antitumor activity against human KB3 cells after 96 hrs by MTT assay; type: functional, cell-based; settings: KB3, 96 h
Method in brief: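 Human KB-3 carcinoma cells exposed to increasing compound concentrations; viability read by MTT colorimetric assay after 96 h. Values are means of triplicate assays, expressed relative to untreated controls.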

MDA-MB-231 = assay: Growth inhibition of human MDA-MB-231 cells at 10 uM after 96 hrs by MTT assay; type: functional; parameters: scale not given: the % may be the effect or the level left
UO-31 = assay: Growth inhibition of human UO31 cells at 10 uM after 96 hrs by MTT assay; type: functional; parameters: scale not given: the % may be the effect or the level left
COLO 205 = assay: Growth inhibition of human COLO205 cells at 10 uM after 96 hrs by MTT assay; type: functional; parameters: scale not given: the % may be the effect or the level left
HCT-116 = assay: Growth inhibition of human HCT116 cells at 10 uM after 96 hrs by MTT assay; type: functional; parameters: scale not given: the % may be the effect or the level left
ACHN = assay: Growth inhibition of human ACHN cells at 10 uM after 96 hrs by MTT assay; type: functional; parameters: scale not given: the % may be the effect or the level left
A549 = assay: Growth inhibition of human A549 cells at 10 uM after 96 hrs by MTT assay; type: functional; parameters: scale not given: the % may be the effect or the level left
HCT-15 = assay: Growth inhibition of human HCT15 cells at 10 uM after 96 hrs by MTT assay; type: functional; parameters: scale not given: the % may be the effect or the level left
HCC 2998 = assay: Growth inhibition of human HCC2998 cells at 10 uM after 96 hrs by MTT assay; type: functional; parameters: scale not given: the % may be the effect or the level left
SR = assay: Growth inhibition of human SR cells at 10 uM after 96 hrs by MTT assay; type: functional; parameters: scale not given: the % may be the effect or the level left
HL-60(TB) = assay: Growth inhibition of human HL-60(TB) cells at 10 uM after 96 hrs by MTT assay; type: functional; parameters: scale not given: the % may be the effect or the level left
KM12 = assay: Growth inhibition of human KM12 cells at 10 uM after 96 hrs by MTT assay; type: functional; parameters: scale not given: the % may be the effect or the level left
SK-MEL-2 = assay: Growth inhibition of human SK-MEL-2 cells at 10 uM after 96 hrs by MTT assay; type: functional; parameters: scale not given: the % may be the effect or the level left
IGROV-1 = assay: Growth inhibition of human IGROV1 cells at 10 uM after 96 hrs by MTT assay; type: functional; parameters: scale not given: the % may be the effect or the level left
T47D = assay: Growth inhibition of human T47D cells at 10 uM after 96 hrs by MTT assay; type: functional; parameters: scale not given: the % may be the effect or the level left
SK-MEL-5 = assay: Growth inhibition of human SK-MEL-5 cells at 10 uM after 96 hrs by MTT assay; type: functional; parameters: scale not given: the % may be the effect or the level left
SW-620 = assay: Growth inhibition of human SW620 cells at 10 uM after 96 hrs by MTT assay; type: functional; parameters: scale not given: the % may be the effect or the level left
HT-29 = assay: Growth inhibition of human HT-29 cells at 10 uM after 96 hrs by MTT assay; type: functional; parameters: scale not given: the % may be the effect or the level left
OVCAR-8 = assay: Growth inhibition of human OVCAR8 cells at 10 uM after 96 hrs by MTT assay; type: functional; parameters: scale not given: the % may be the effect or the level left
[2] = Growth inhibition of human RPMI8266 cells at 10 uM after 96 hrs by MTT assay; type: functional; parameters: scale not given: the % may be the effect or the level left
Malme-3M = assay: Growth inhibition of human MALME-3M cells at 10 uM after 96 hrs by MTT assay; type: functional; parameters: scale not given: the % may be the effect or the level left
MOLT-4 = assay: Growth inhibition of human MOLT4 cells at 10 uM after 96 hrs by MTT assay; type: functional; parameters: scale not given: the % may be the effect or the level left
RXF 393 = assay: Growth inhibition of human RXF393 cells at 10 uM after 96 hrs by MTT assay; type: functional; parameters: scale not given: the % may be the effect or the level left
M14 = assay: Growth inhibition of human M14 cells at 10 uM after 96 hrs by MTT assay; type: functional; parameters: scale not given: the % may be the effect or the level left
NCI-H23 = assay: Growth inhibition of human NCI-H23 cells at 10 uM after 96 hrs by MTT assay; type: functional; parameters: scale not given: the % may be the effect or the level left
MCF7 = assay: Growth inhibition of human MCF7 cells at 10 uM after 96 hrs by MTT assay; type: functional; parameters: scale not given: the % may be the effect or the level left
TK-10 = assay: Growth inhibition of human TK10 cells at 10 uM after 96 hrs by MTT assay; type: functional; parameters: scale not given: the % may be the effect or the level left
HOP-62 = assay: Growth inhibition of human HOP62 cells at 10 uM after 96 hrs by MTT assay; type: functional; parameters: scale not given: the % may be the effect or the level left
DU-145 = assay: Growth inhibition of human DU145 cells at 10 uM after 96 hrs by MTT assay; type: functional; parameters: scale not given: the % may be the effect or the level left
SK-MEL-28 = assay: Growth inhibition of human SK-MEL-28 cells at 10 uM after 96 hrs by MTT assay; type: functional; parameters: scale not given: the % may be the effect or the level left
PC-3 = assay: Growth inhibition of human PC3 cells at 10 uM after 96 hrs by MTT assay; type: functional; parameters: scale not given: the % may be the effect or the level left
MDA-MB-435 = assay: Growth inhibition of human MDA-MB-435 cells at 10 uM after 96 hrs by MTT assay; type: functional; parameters: scale not given: the % may be the effect or the level left
K562 = assay: Growth inhibition of human K562 cells at 10 uM after 96 hrs by MTT assay; type: functional; parameters: scale not given: the % may be the effect or the level left
SK-OV-3 = assay: Growth inhibition of human SKOV3 cells at 10 uM after 96 hrs by MTT assay; type: functional; parameters: scale not given: the % may be the effect or the level left
SF-268 = assay: Growth inhibition of human SF268 cells at 10 uM after 96 hrs by MTT assay; type: functional; parameters: scale not given: the % may be the effect or the level left
HOP-92 = assay: Growth inhibition of human HOP92 cells at 10 uM after 96 hrs by MTT assay; type: functional; parameters: scale not given: the % may be the effect or the level left
OVCAR-4 = assay: Growth inhibition of human OVCAR4 cells at 10 uM after 96 hrs by MTT assay; type: functional; parameters: scale not given: the % may be the effect or the level left
OVCAR-5 = assay: Growth inhibition of human OVCAR5 cells at 10 uM after 96 hrs by MTT assay; type: functional; parameters: scale not given: the % may be the effect or the level left
UACC-62 = assay: Growth inhibition of human UACC62 cells at 10 uM after 96 hrs by MTT assay; type: functional; parameters: scale not given: the % may be the effect or the level left
NCI-H226 = assay: Growth inhibition of human NCI-H226 cells at 10 uM after 96 hrs by MTT assay; type: functional; parameters: scale not given: the % may be the effect or the level left
U-251 = assay: Growth inhibition of human U251 cells at 10 uM after 96 hrs by MTT assay; type: functional; parameters: scale not given: the % may be the effect or the level left
SN12C = assay: Growth inhibition of human SN12C cells at 10 uM after 96 hrs by MTT assay; type: functional; parameters: scale not given: the % may be the effect or the level left
SNB-19 = assay: Growth inhibition of human SNB19 cells at 10 uM after 96 hrs by MTT assay; type: functional; parameters: scale not given: the % may be the effect or the level left
NCI/ADR-RES = assay: Growth inhibition of human NCI/ADR-RES cells at 10 uM after 96 hrs by MTT assay; type: functional; parameters: scale not given: the % may be the effect or the level left
OVCAR-3 = assay: Growth inhibition of human OVCAR-3 cells at 10 uM after 96 hrs by MTT assay; type: functional; parameters: scale not given: the % may be the effect or the level left
786-0 = assay: Growth inhibition of human 786-0 cells at 10 uM after 96 hrs by MTT assay; type: functional; parameters: scale not given: the % may be the effect or the level left
NCI-H460 = assay: Growth inhibition of human NCI-H460 cells at 10 uM after 96 hrs by MTT assay; type: functional; parameters: scale not given: the % may be the effect or the level left
UACC-257 = assay: Growth inhibition of human UACC257 cells at 10 uM after 96 hrs by MTT assay; type: functional; parameters: scale not given: the % may be the effect or the level left
MDA-MB-468 = assay: Growth inhibition of human MDA-MB-468 cells at 10 uM after 96 hrs by MTT assay; type: functional; parameters: scale not given: the % may be the effect or the level left
[3] = Growth inhibition of human Hs 578T cells at 10 uM after 96 hrs by MTT assay; type: functional; parameters: scale not given: the % may be the effect or the level left
SF-539 = assay: Growth inhibition of human SF539 cells at 10 uM after 96 hrs by MTT assay; type: functional; parameters: scale not given: the % may be the effect or the level left
NCI-H522 = assay: Growth inhibition of human NCI-H522 cells at 10 uM after 96 hrs by MTT assay; type: functional; parameters: scale not given: the % may be the effect or the level left
SF-295 = assay: Growth inhibition of human SF295 cells at 10 uM after 96 hrs by MTT assay; type: functional; parameters: scale not given: the % may be the effect or the level left
A498 = assay: Growth inhibition of human A498 cells at 10 uM after 96 hrs by MTT assay; type: functional; parameters: scale not given: the % may be the effect or the level left
LOX IMVI = assay: Growth inhibition of human LOXIMVI cells at 10 uM after 96 hrs by MTT assay; type: functional; parameters: scale not given: the % may be the effect or the level left
EKVX = assay: Growth inhibition of human EKVX cells at 10 uM after 96 hrs by MTT assay; type: functional; parameters: scale not given: the % may be the effect or the level left
SNB-75 = assay: Growth inhibition of human SNB75 cells at 10 uM after 96 hrs by MTT assay; type: functional; parameters: scale not given: the % may be the effect or the level left
NCI-H322M = assay: Growth inhibition of human NCI-H322M cells at 10 uM after 96 hrs by MTT assay; type: functional; parameters: scale not given: the % may be the effect or the level left
CCRF-CEM = assay: Growth inhibition of human CCRF-CEM cells at 10 uM after 96 hrs by MTT assay; type: functional; parameters: scale not given: the % may be the effect or the level left
BT-549 = assay: Growth inhibition of human BT549 cells at 10 uM after 96 hrs by MTT assay; type: functional; parameters: scale not given: the % may be the effect or the level left

SMILES: C=C(C)[C@H]1CC=C(C)[C@H]2[C@@H]1[C@H](c1ccccc1Br)O[C@@H]2C(=O)OCC
- IC50 [1]: > 100000 nM

SMILES: C=C(C)[C@H]1CC(=O)C(C)=C2[C@@H](C(=O)OCC)O[C@@H](c3ccc(Cl)cc3Cl)[C@@H]21
- Activity (MDA-MB-231): 76.61%
- Activity (UO-31): 121.05%
- Activity (COLO 205): 94.54%
- Activity (HCT-116): 42.99%
- Activity (ACHN): 89.8%
- Activity (A549): 41.04%
- Activity (HCT-15): 71.15%
- Activity (HCC 2998): 107.11%
- Activity (SR): 12.69%
- Activity (HL-60(TB)): -31.34%
- Activity (KM12): 63.13%
- IC50 [1]: 3000 nM
- Activity (SK-MEL-2): 39.43%
- Activity (IGROV-1): 80.84%
- Activity (T47D): 40.94%
- Activity (SK-MEL-5): 52.4%
- Activity (SW-620): 72.54%
- Activity (HT-29): 66.3%
- Activity (OVCAR-8): 81.47%
- Activity [2]: -4.6%
- Activity (Malme-3M): 84.13%
- Activity (MOLT-4): 17.98%
- Activity (RXF 393): 69.05%
- Activity (M14): 78.49%
- Activity (NCI-H23): 65.8%
- Activity (MCF7): 62.06%
- Activity (TK-10): 98.26%
- Activity (HOP-62): 84.64%
- Activity (DU-145): 83.07%
- Activity (SK-MEL-28): 98.82%
- Activity (PC-3): 44.34%
- Activity (MDA-MB-435): 48.5%
- Activity (K562): 25.32%
- Activity (SK-OV-3): 103.67%
- Activity (SF-268): 78.47%
- Activity (HOP-92): 49.8%
- Activity (OVCAR-4): 65.97%
- Activity (OVCAR-5): 119.16%
- Activity (UACC-62): 45.44%
- Activity (NCI-H226): 81.04%
- Activity (U-251): 53.44%
- Activity (SN12C): 94.13%
- Activity (SNB-19): 89.23%
- Activity (NCI/ADR-RES): 74.31%
- Activity (OVCAR-3): 72.74%
- Activity (786-0): 84.02%
- Activity (NCI-H460): 58.73%
- Activity (UACC-257): 51.65%
- Activity (MDA-MB-468): 13.57%
- Activity [3]: 78.32%
- Activity (SF-539): 76.69%
- Activity (NCI-H522): 9.23%
- Activity (SF-295): 88.75%
- Activity (A498): 82.29%
- Activity (LOX IMVI): 66.98%
- Activity (EKVX): 69.98%
- Activity (SNB-75): 50.59%
- Activity (NCI-H322M): 92.62%
- Activity (CCRF-CEM): 19.48%
- Activity (BT-549): 41.32%
